Common to all, as to assay type: cell-based
In data set [1] the target is Transcription factor GATA-4 (Mus musculus) (UniProt Q08369). As to the kind of experiment: Enhancement of mouse GATA4 expressed in Chlorocebus aethiops COS1 cells harboring NP-112 reporter gene assessed as BNP promoter-driven transcriptional activity at 10 uM after 24 hrs by luciferase reporter gene assay relative to control. The method in brief:
(§1)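 GATA reporter assay: COS-1 cells (14 000/well, overnight) transfected 6 h serum/antibiotic-free with NP-112 reporter (tandem GATA sites plus rat BNP minimal promoter, 100 ng/well) and pMT2-GATA4 (25 ng/well), Fugene 6 1:3. Treated 24 h with compound or 0.1% DMSO. Luminescence read; triplicates, Grubbs outliers removed, % of control.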

For data set [2], the target named is Homeobox protein Nkx-2.5 (Mus musculus) (UniProt P42582). As to the kind of experiment: Modulation of mouse NKX2-5 expressed in Chlorocebus aethiops COS1 cells harboring 3xHA reporter gene assessed as protein-induced transcriptional activity at 10 uM after 24 hrs by luciferase reporter gene assay relative to control. Summed up: (§2)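 COS-1 cells seeded 14 000/well and grown overnight. Transfection for 6 h in serum- and antibiotic-free medium with pGL3-3xHA reporter (100 ng/well) and pMT2-NKX2-5 (25 ng/well), Fugene 6 1:3. Compound or 0.1% DMSO vehicle for 24 h, then luciferase luminescence. Triplicate wells with Grubbs outlier removal, % of control.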

Data set [3] concerns the target T1, GATA4/NKX2-5 (Mus musculus) (UniProt Q08369+P42582). The data set is described as follows: Modulation of mouse GATA4/mouse NKX2-5 protein-protein interaction expressed in Chlorocebus aethiops COS1 cells harboring 3xHA reporter gene assessed as transcriptional synergy at 10 uM after 24 hrs by luciferase reporter gene assay relative to control. The method in brief: (§3)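 COS-1 cells seeded 14 000/well, grown overnight, then transfected for 6 h in serum- and antibiotic-free medium with pGL3-3xHA reporter (three NKX2-5 sites, 100 ng/well) plus pMT2-GATA4 and pMT2-NKX2-5 (total 50 ng/well), Fugene 6 at 1:3 DNA/reagent. Compound or 0.1% DMSO vehicle for 24 h, then luminescence read. Triplicates, Grubbs outliers removed, expressed as % of control.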

The target of data set [4] is T1, GATA4/NKX2-5 (Mus musculus). As to the kind of experiment: Inhibition of mouse GATA4/mouse NKX2-5 protein-protein interaction expressed in Chlorocebus aethiops COS1 cells harboring 3xHA reporter gene assessed as transcriptional synergy at 10 uM after 24 hrs by luciferase reporter gene assay relative to control. Further details: scale not given: the % may be the effect or the level left. Summed up: as §3
A general note: In a reporter assay the amount or activity of a reporter protein is the signal.

The subject of the next data set is COS-1. As to the kind of experiment: Induction of necrosis in Chlorocebus aethiops COS1 cells assessed as LDH release at 1 to 30 uM after 24 hrs by LDH assay relative to control. The settings on record: cos-1, 24 h. The method in brief:
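COS-1 cells in DMEM with 10% FBS at 37 °C, 5% CO₂, plated 10 000/well and exposed next day to 1–30 μM for 24 h. Medium samples mixed with NAD, iodonitrotetrazolium, lactate and phenazine methosulfate in 0.2 M Tris-HCl pH 8.2, 30 min at room temperature. Stopped with acetic acid, A490 read and normalized to maximal and spontaneous release.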
(In general: LDH in the medium is a marker of cell lysis.)

Data set [5] has as its target Homeobox protein Nkx-2.5 (Mus musculus) (UniProt P42582). As to the kind of experiment: Inhibition of mouse NKX2-5 expressed in Chlorocebus aethiops COS1 cells harboring 3xHA reporter gene assessed as protein-induced transcriptional activity at 10 uM after 24 hrs by luciferase reporter gene assay relative to control. Further details: scale not given: the % may be the effect or the level left. Summed up: as §2

For data set [6], the target named is Transcription factor GATA-4 (Mus musculus) (UniProt Q08369). The data set is described as follows: Inhibition of mouse GATA4 expressed in Chlorocebus aethiops COS1 cells harboring NP-112 reporter gene assessed as BNP promoter-driven transcriptional activity at 10 uM after 24 hrs by luciferase reporter gene assay relative to control. Further details: scale not given: the % may be the effect or the level left. The method in brief:
as §1

The target is the same in data set [7]. As to the kind of experiment: Modulation of mouse GATA4 expressed in Chlorocebus aethiops COS1 cells harboring NP-112 reporter gene assessed as BNP promoter-driven transcriptional activity at 10 uM after 24 hrs by luciferase reporter gene assay relative to control. Summed up:
as §1

Data set [8] addresses Homeobox protein Nkx-2.5 (Mus musculus) (UniProt P42582). As to the kind of experiment: Enhancement of mouse NKX2-5 expressed in Chlorocebus aethiops COS1 cells harboring 3xHA reporter gene assessed as protein-induced transcriptional activity at 10 uM after 24 hrs by luciferase reporter gene assay relative to control. Summed up: as §2
Data set [9] addresses T1, GATA4/NKX2-5 (Mus musculus). As to the kind of experiment: Enhancement of mouse GATA4/mouse NKX2-5 protein-protein interaction expressed in Chlorocebus aethiops COS1 cells harboring 3xHA reporter gene assessed as transcriptional synergy at 10 uM after 24 hrs by luciferase reporter gene assay relative to control. The method in brief:
as §3

Bounds are passed on as bounds.

Results on 44 compounds are retold here after ChEMBL document CHEMBL4321800, “Synthesis, Identification, and Structure-Activity Relationship Analysis of GATA4 and NKX2-5 Protein-Protein Interaction Modulators” (J Med Chem, 2019).

Transcription factor GATA-4 (Mus musculus), sequence (Q08369 whole entry): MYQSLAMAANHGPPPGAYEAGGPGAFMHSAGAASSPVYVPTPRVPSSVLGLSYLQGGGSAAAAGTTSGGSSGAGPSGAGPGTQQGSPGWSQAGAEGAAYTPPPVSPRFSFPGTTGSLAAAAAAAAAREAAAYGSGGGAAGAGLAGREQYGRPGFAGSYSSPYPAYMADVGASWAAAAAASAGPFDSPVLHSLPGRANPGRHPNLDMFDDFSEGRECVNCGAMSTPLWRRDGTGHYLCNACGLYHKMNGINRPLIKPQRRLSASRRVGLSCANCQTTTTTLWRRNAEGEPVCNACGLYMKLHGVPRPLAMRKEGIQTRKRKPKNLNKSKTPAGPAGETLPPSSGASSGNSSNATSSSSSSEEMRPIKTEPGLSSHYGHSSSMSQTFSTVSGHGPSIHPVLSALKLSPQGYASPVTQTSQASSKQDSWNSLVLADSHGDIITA
Homeobox protein Nkx-2.5 (Mus musculus), sequence (P42582 whole entry): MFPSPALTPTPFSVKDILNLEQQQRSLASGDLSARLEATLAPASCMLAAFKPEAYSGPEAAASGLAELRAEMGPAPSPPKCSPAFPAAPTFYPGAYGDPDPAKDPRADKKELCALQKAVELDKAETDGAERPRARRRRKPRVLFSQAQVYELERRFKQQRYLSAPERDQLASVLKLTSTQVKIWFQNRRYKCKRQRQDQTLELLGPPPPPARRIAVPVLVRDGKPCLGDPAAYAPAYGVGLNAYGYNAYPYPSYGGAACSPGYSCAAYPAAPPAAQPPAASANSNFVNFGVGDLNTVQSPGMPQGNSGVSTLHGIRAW

As for `CCN(CC)c1ccc(NC(=O)c2cc(C)oc2-c2cc(C)on2)cc1`, the Activity in [1] was found to be 140%; in data set [2] it was 110%; in [3], 100%.

Regarding `CCN(c1ccc(NC(=O)c2c(C)noc2-c2snnc2C)cc1)C(C)C`, in [4], the Activity came out at 19%.

Consider `CCN(CC)c1ccc(NC(=O)c2c(-c3ccccc3)nnn2CCc2ccccc2)cc1`, for which the Activity in the data set on COS-1 is < 8%; in data set [5], 34%; in data set [6], 38%.

As to `CCN(CC)c1ccc(NC(=O)c2snnc2-c2ccccc2)cc1`, the Activity in data set [2] is 49%; with COS-1 it was < 8%; in [3], 41%; in data set [7], 52%.

Regarding `Cc1onc(-c2ccccc2)c1C(=O)Nc1ccc(C(=O)OCCC#N)cc1`, in data set [8], the Activity is 130%.

For `CCN(CC)c1ccc(NC(=O)c2cnoc2C2CC2)cc1`, the Activity in data set [9] was found to be 140%.

For the compound `CN(C)c1ccc(/N=C/c2c[nH]nc2-c2ccc(F)cc2)cc1`, the Activity worked out at 120% in [1] and 140% in data set [8].

Consider `CCN(CC)c1ccc(NC(=O)c2c(-c3ccncc3)noc2C)cc1`, for which the Activity is 61% in [2], < 8% with COS-1, 61% in [3] and 79% in data set [7].

Regarding `CCN(CC)c1ccc(NC(=O)c2c(C)noc2-c2cc(C)on2)cc1`, the Activity in [2] was 84%; in the data set with COS-1, < 8%; in data set [3], 78%; in data set [7], 100%.

Regarding `CCN(CC)c1ccc(NC(=O)c2cn(C)nc2-c2cc(C)on2)cc1`, the Activity in [1] came to 130%; in data set [2], 93%; in [3], 99%.

For `Cc1onc(-c2ccccc2)c1C(=O)Nc1ccc(C(=O)OCCCCC#N)cc1`, the values for the Activity in data set [8], in data set [3] and in [7] were 150%, 90% and 100%, respectively.

For the compound `CCN(CC)c1ccc(NC(=O)c2csc3nnsc23)cc1`, the Activity in data set [9] came out at 130%.

As to `CCN(CC)c1ccc(NC(=O)c2c(-c3ccc(F)cc3)noc2C)cc1`, the Activity in data set [2] was 47%; in the data set with COS-1, < 8%; in data set [3], 44%; in data set [7], 79%.

`Cc1onc(-c2ccccc2)c1C(=O)Nc1ccc(C(=O)OCCCC#N)cc1`: the Activity was determined as 110% in data set [1], 97% in data set [2] and 98% in [3].

In the case of `Cc1cc(-c2onc(C)c2C(=O)Nc2ccc3oc(-c4ccccc4)cc(=O)c3c2)no1`, the Activity in data set [1] was 120%; in [8], 110%.

`CCN(CC)c1ccc(CN(C(=O)C(F)(F)F)c2c(-c3ccccc3)noc2C)cc1`: the Activity in [2] is 71%; in the data set on COS-1, < 8%; in data set [3], 52%; in [7], 72%.

On to `CCN(CC)c1ccc(NC(=O)c2c(C)nc3ccccn23)cc1`, for which the Activity in data set [2] stood at 86%; in data set [3], 78%; in [7], 94%.

As for `CCN(c1ccc(NC(=O)c2c(C)noc2-c2cc(C)on2)cc1)C(C)C`, in [1], the Activity is 120%.

Take `CCN(CC)c1ccc(NC(=O)c2cnoc2-c2ccccc2)cc1`: the Activity in data set [2] was 50%; in the data set with COS-1, < 8%; in data set [3], 47%; in data set [7] it was 62%.

For `Cc1onc(-c2ccccc2)c1C(=O)Nc1ccc(C#C[Si](C)(C)C)cc1`, the Activity in [2] is 75%; in the data set on COS-1 it was < 8%; in [3], 69%; in data set [7], 93%.

Regarding `Cc1onc(-c2ccccc2)c1C(=O)N(C)c1ccc(C(=O)O)cc1`, the Activity in data set [9] worked out at 130%.

Consider `CCc1noc(C)c1C(=O)Nc1ccc(N(CC)CC)cc1`, for which the Activity in [1] was found to be 140%; in data set [8], 160%; in [3] it was 100%.

With `CCN(CC)c1ccc(NC(=O)c2c(-c3ccoc3)noc2C)cc1`, the values for the Activity in data set [2], in [3] and in [7] were 110%, 110% and 99%, respectively.

Consider `Cc1onc(-c2ccccc2)c1NC(=O)c1ccc(N2CCN(C)CC2)cc1`, for which the Activity in data set [9] is 120%.

For `CC(=O)c1ccc(NC(=O)c2cc(-c3ccco3)on2)cc1`, in [9], the Activity is 130%.

With `CCN(c1ccc(NC(=O)c2c(-c3ccccc3)noc2C)cc1)C(C)C`, the Activity in the data set on COS-1 was < 8%; in data set [5], 34%; in data set [3] it was 41%; in [7], 75%.

As for `CCC(=O)c1ccc(OCc2c(-c3ccccc3)noc2C)cc1`, the Activity in data set [2] stood at 80%; in [3], 76%; in data set [7], 78%.

In the case of `CCC(C)NC(=O)c1cc(-c2ccco2)on1` (stereo unspecified), in data set [9], the Activity amounted to 140%.

Turning to `CCC(OC)c1ccc(OCc2c(-c3ccccc3)noc2C)cc1` (racemic), the Activity in data set [2] was 67%; with COS-1, < 8%; in data set [3], 43%; in data set [7] it was 78%.

`CC(C)c1ccc(NC(=O)c2noc3c2CCc2sccc2-3)cc1`: the Activity is 120% in data set [1] and 130% in data set [9].

`Cc1onc(-c2ccccc2)c1COc1ccc(C(=O)OCCCC#N)cc1`: the Activity in data set [2] stood at 52%; in [3], 52%; in [7], 71%.

In the case of `CCN(CC)c1ccc(NC(=O)c2csc([N+](=O)[O-])c2)cc1`, the Activity in the data set on COS-1 is < 8%; in data set [5], 26%; in [4], 25%; in [6], 23%; in data set [3] it was 25%.

As to `CCN(CC)c1ccc(CNc2c(-c3ccccc3)noc2C)cc1`, the Activity in data set [2] was 89%; with COS-1, < 8%; in data set [3], 91%; in data set [7] it was 77%.

Turning to `C=CCN(Cc1ccc(N(CC)CC)cc1)c1c(-c2ccccc2)noc1C`, the Activity in [2] is 73%; in the data set on COS-1, < 8%; in data set [3], 53%; in data set [7] it was 80%.

Take `Cc1onc(-c2ccccc2)c1COc1ccc(C(=O)O)cc1`: the Activity in [9] came to 120%.

With `CCN(CC)c1ccc(NC(=O)c2cc(C)sc2-c2cc(C)on2)cc1`, the results for the Activity in data set [2], in data set [3] and in data set [7] were 96%, 85% and 97%, respectively.

For the compound `CCN(CC)c1ccc(NC(=O)c2cnc(SC)n2-c2ccc(F)cc2)cc1`, the Activity in data set [2] was 65%; in the data set with COS-1 it was < 8%; in data set [6], 45%; in [3], 52%.

Consider `CCN(CC)c1ccc(NC(=O)c2c(-c3ccsc3)noc2C)cc1`, for which the Activity in [2] is 84%; with COS-1, < 8%; in data set [3], 66%; in data set [7], 71%.

Take `CCN(CC)c1ccc(NC(=O)c2cn(C)cc2-c2cc(C)on2)cc1`: the Activity in data set [8], in data set [3] and in [7] was 110% throughout.

Turning to `CCN(CC)c1ccc(NC(=O)c2c(-c3ccccc3Cl)noc2C)cc1`, the values for the Activity in [2], in data set [3] and in data set [7] were 97%, 88% and 110%, respectively.

Turning to `CCN(CC)c1ccc(-n2c(=O)c3c(C)onc3c3ccccc32)cc1`, the Activity in data set [8] was 110%.

As for `CCN(CC)c1ccc(NC(=O)c2c(-c3cc(C)on3)noc2C)cc1`, the values for the Activity in [2], in data set [3] and in [7] were 87%, 100% and 100%, respectively.

In the case of `C#CC[N+](CC)(CC)c1ccc(NC(=O)c2c(-c3ccccc3)noc2C)cc1`, in [8], the Activity is 120%.

Turning to `Cc1onc(-c2ccccc2)c1C(=O)Nc1ccc2oc(-c3ccccc3)cc(=O)c2c1`, the Activity in data set [2] is 53%; with COS-1, < 8%; in [3], 31%; in data set [7] it was 66%.
